ChEMBL document CHEMBL1134340, “GnRH antagonists: a new generation of long acting analogues incorporating p-ureido-phenylalanines at positions 5 and 6” (J Med Chem, 2001)
*1 amine or outer side, *2 acyl side, *3 side chain or, on linkers, in order; H or OH if unused. Where a SMILES comes first, the peptide text is derived from it. Side-chain parts run from the residue outwards. [ ]: non-standard residue; d: D form. dPhe(4-NHCONH2) = NC(=O)Nc1ccc(C[C@@H](N)C(=O)O)cc1; Phe(4-NHCONH2) = NC(=O)Nc1ccc(C[C@H](N)C(=O)O)cc1; dPhe(4-NH2) = Nc1ccc(C[C@@H](N)C(=O)O)cc1; dPhe(4-Cl) = N[C@H](Cc1ccc(Cl)cc1)C(=O)O; Phe(4-NH2) = Nc1ccc(C[C@H](N)C(=O)O)cc1; d2Nal = N[C@H](Cc1ccc2ccccc2c1)C(=O)O; Lys(iPr) = CC(C)NCCCC[C@H](N)C(=O)O; d3Pal = N[C@H](Cc1cccnc1)C(=O)O; CO = O=C([*:1])[*:2]

Columns and labels:
[1] = target: T1, Gonadotropin-releasing hormone receptor (Homo sapiens, UniProt P30968); assay: Antagonism of human GnHR receptor, determined in a reporter gene assay in HEK293 cells; type: functional, cell-based
T1 sequence (P30968 whole entry): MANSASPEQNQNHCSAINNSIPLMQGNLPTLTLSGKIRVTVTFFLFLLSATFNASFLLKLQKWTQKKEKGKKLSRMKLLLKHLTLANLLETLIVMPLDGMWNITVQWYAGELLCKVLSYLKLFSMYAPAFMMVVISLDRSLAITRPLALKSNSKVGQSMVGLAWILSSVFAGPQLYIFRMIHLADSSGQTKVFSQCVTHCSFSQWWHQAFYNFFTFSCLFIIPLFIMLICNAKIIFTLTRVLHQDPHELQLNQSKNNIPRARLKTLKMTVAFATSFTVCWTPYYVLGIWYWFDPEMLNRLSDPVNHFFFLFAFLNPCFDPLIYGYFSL
Method in brief: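 HEK293 cells stably expressing cloned human GnRH receptor plus luciferase reporter under LH alpha subunit promoter, plated 24 h before assay. Compound in 1% DMSO added 10 min at 37 °C, then GnRH at 3 nM final; 5 h incubation, luciferase luminescence read. Six concentrations in duplicate; blank-subtracted cps as % of GnRH control; mean of two determinations.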

Rattus norvegicus [2] = organism: Rattus norvegicus; assay: Compound was tested for inhibition of Leutenizing hormone release at 48 hours (intermediate duration) in castrated male rat assay; type: functional; set-up: concentration or dose not given beside the values
Method in brief: (§1)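 Male Sprague-Dawley rats (180-200 g), castrated under ether 10 days earlier, 5 per group. 50 µg/rat given sc in 100 µL 40 mM phosphate buffer with 0.1% BSA and 0.6% DMSO; acyline run as internal standard. Tail blood taken predose and at 24, 48, 72, 96 (sometimes 120) h; plasma LH by RIA. Duration classed by >80% LH inhibition at each time.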

[3] = target: T1, Gonadotropin-releasing hormone receptor; assay: Competitive antagonism of GnRH-induced response in the reporter gene assay; type: functional; settings: read-out: pA2 (converted)
Method in brief: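 Same HEK293 human GnRH receptor luciferase reporter cells. Seven-point GnRH curve (10 µM to 10 pM final) run in duplicate without or with four to five increasing compound concentrations (10 min preincubation, 37 °C), then 5 h and luminescence. GnRH EC50 at each level by four-parameter logistic fit, giving pA2; mean of two determinations in duplicate.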

Rattus norvegicus [4] = organism: Rattus norvegicus; assay: Compound was tested for inhibition of Leutenizing hormone release at 96 hours (very long duration) in castrated male rat assay; type: functional; set-up: concentration or dose not given beside the values; method in brief: as §1
Rattus norvegicus [5] = organism: Rattus norvegicus; assay: Compound was tested for histamine release at a concentration of 100 ug/mL; type: functional
Method in brief: (§2)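 Sprague-Dawley rat peritoneal mast cells, Percoll-purified, in heparinized balanced salt solution with albumin, pH 7.2. Cells exposed to compound or vehicle for 2 min at 37 °C. Supernatant histamine measured spectrofluorometrically after o-phthalaldehyde derivatization; pellets lysed for retained histamine. Reported as % of total histamine released, corrected for spontaneous release in vehicle.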

Rattus norvegicus [6] = organism: Rattus norvegicus; assay: Compound was tested for histamine release at a concentration of 30 ug/mL; type: functional; method in brief: as §2
Rattus norvegicus [7] = organism: Rattus norvegicus; assay: Compound was tested for inhibition of Leutenizing hormone release at 72 hours (long duration) in castrated male rat assay; type: functional; set-up: concentration or dose not given beside the values; method in brief: as §1

SMILES | IC50 [1] [nM] | Kb [3] [nM] | Inhibition (Rattus norvegicus [2]) [%] | further results
CCNC(=O)[C@@H]1CCCN1C(=O)[C@H](CCCCNC(C)C)NC(=O)[C@H](CC(C)C)NC(=O)[C@@H](Cc1ccc(CNC(N)=O)cc1)NC(=O)[C@H](Cc1ccc(NC(=O)[C@@H]2CC(=O)NC(=O)N2)cc1)NC(=O)[C@H](CO)NC(=O)[C@@H](Cc1cccnc1)NC(=O)[C@@H](Cc1ccc(Cl)cc1)NC(=O)[C@@H](Cc1ccc2ccccc2c1)NC(C)=O |  |  | >80 | 
CC(=O)Nc1ccc(C[C@H](NC(=O)[C@H](CO)NC(=O)[C@@H](Cc2cccnc2)NC(=O)[C@@H](Cc2ccc(Cl)cc2)NC(=O)[C@@H](Cc2ccc3ccccc3c2)NC(C)=O)C(=O)N[C@H](Cc2ccc(NC(=O)[C@@H]3CC(=O)NC(=O)N3)cc2)C(=O)N[C@@H](CC(C)C)C(=O)N[C@@H](CCCCNC(C)C)C(=O)N2CCC[C@H]2C(=O)N[C@H](C)C(N)=O)cc1 |  |  | >80 | HR (Rattus norvegicus [5]): 64%; HR (Rattus norvegicus [6]): 17%
CC(=O)Nc1ccc(C[C@H](NC(=O)[C@H](CO)NC(=O)[C@@H](Cc2cccnc2)NC(=O)[C@@H](Cc2ccc(Cl)cc2)NC(=O)[C@@H](Cc2ccc3ccccc3c2)NC(C)=O)C(=O)N[C@H](Cc2ccc(CNC(N)=O)cc2)C(=O)N[C@@H](CC(C)C)C(=O)N[C@@H](CCCCNC(C)C)C(=O)N2CCC[C@H]2C(=O)N[C@H](C)C(N)=O)cc1 |  |  | >80 | 
CC(=O)N[C@H](Cc1ccc2ccccc2c1)C(=O)N[C@H](Cc1ccc(Cl)cc1)C(=O)N[C@H](Cc1cccnc1)C(=O)N[C@@H](CO)C(=O)N[C@@H](Cc1ccc(NC(=O)[C@@H]2CC(=O)NC(=O)N2)cc1)C(=O)N[C@H](Cc1ccc(NC(N)=O)cc1)C(=O)N[C@@H](CC(C)C)C(=O)N[C@@H](CCCCNC(C)C)C(=O)N1CCC[C@H]1C(=O)N[C@H](C)C(N)=O [DEGARELIX] | 8.8 | 0.631 | >80 | 
CC(=O)N[C@H](Cc1ccc2ccccc2c1)C(=O)N[C@H](Cc1ccc(Cl)cc1)C(=O)N[C@H](Cc1cccnc1)C(=O)N[C@@H](CO)C(=O)N[C@@H](Cc1ccc(NC(=O)[C@@H]2CC(=O)NC(=O)N2)cc1)C(=O)N[C@H](Cc1ccc(NC(N)=O)cc1)C(=O)N[C@@H](CC(C)C)C(=O)N[C@@H](CCCCNC(C)C)C(=O)N1CCC[C@H]1C(=O)N[C@H](C)CO |  |  |  | Inhibition (Rattus norvegicus [4]): >80%
CC(=O)N[C@H](Cc1ccc2ccccc2c1)C(=O)N[C@H](Cc1ccc(Cl)cc1)C(=O)N[C@H](Cc1cccnc1)C(=O)N[C@@H](CO)C(=O)N[C@@H](Cc1ccc(NC(=O)[C@@H]2CC(=O)NC(=O)N2)cc1)C(=O)N[C@H](Cc1ccc(NC(=O)[C@@H]2CC(=O)NC(=O)N2)cc1)C(=O)N[C@@H](CC(C)C)C(=O)N[C@@H](CCCCNC(C)C)C(=O)N1CCC[C@H]1C(=O)N[C@H](C)C(N)=O |  |  |  | Inhibition (Rattus norvegicus [7]): >80%; HR (Rattus norvegicus [5]): 11%; HR (Rattus norvegicus [6]): <10%
CCNC(=O)[C@@H]1CCCN1C(=O)[C@H](CCCCNC(C)C)NC(=O)[C@H](CC(C)C)NC(=O)[C@@H](Cc1ccc(NC(N)=O)cc1)NC(=O)[C@H](Cc1ccc(NC(=O)[C@@H]2CC(=O)NC(=O)N2)cc1)NC(=O)[C@H](CO)NC(=O)[C@@H](Cc1cccnc1)NC(=O)[C@@H](Cc1ccc(Cl)cc1)NC(=O)[C@@H](Cc1ccc2ccccc2c1)NC(C)=O |  |  |  | Inhibition (Rattus norvegicus [7]): >80%
CC(=O)N[C@H](Cc1ccc2ccccc2c1)C(=O)N[C@H](Cc1ccc(Cl)cc1)C(=O)N[C@H](Cc1cccnc1)C(=O)N[C@@H](CO)C(=O)N[C@@H](Cc1ccc(NC(=O)[C@@H]2CC(=O)NC(=O)N2)cc1)C(=O)N[C@H](Cc1ccc(CNC(N)=O)cc1)C(=O)N[C@@H](CC(C)C)C(=O)N[C@@H](CCCCNC(C)C)C(=O)N1CCC[C@H]1C(=O)N[C@H](C)CO | 7.8 | 1 |  | Inhibition (Rattus norvegicus [4]): >80%
CC(=O)Nc1ccc(C[C@@H](NC(=O)[C@H](Cc2ccc(NC(=O)C[C@@H]3NC(=O)NC3=O)cc2)NC(=O)[C@H](CO)NC(=O)[C@@H](Cc2cccnc2)NC(=O)[C@@H](Cc2ccc(Cl)cc2)NC(=O)[C@@H](Cc2ccc3ccccc3c2)NC(C)=O)C(=O)N[C@@H](CC(C)C)C(=O)N[C@@H](CCCCNC(C)C)C(=O)N2CCC[C@H]2C(=O)N[C@H](C)C(N)=O)cc1 | 8.1 |  | >80 | 
CNC(=O)Nc1ccc(C[C@H](NC(=O)[C@H](CO)NC(=O)[C@@H](Cc2cccnc2)NC(=O)[C@@H](Cc2ccc(Cl)cc2)NC(=O)[C@@H](Cc2ccc3ccccc3c2)NC(C)=O)C(=O)N[C@H](Cc2ccc(NC(=O)NC)cc2)C(=O)N[C@@H](CC(C)C)C(=O)N[C@@H](CCCCNC(C)C)C(=O)N2CCC[C@H]2C(=O)N[C@H](C)C(N)=O)cc1 (Ac-[d2Nal][dPhe(4-Cl)][d3Pal]S[Phe(4-NH2)]([CO-NHMe])[dPhe(4-NH2)]([CO-NHMe])L[Lys(iPr)]P[dA]-NH2) |  |  | >80 | 
CC(=O)N[C@H](Cc1ccc2ccccc2c1)C(=O)N[C@H](Cc1ccc(Cl)cc1)C(=O)N[C@H](Cc1cccnc1)C(=O)N[C@@H](CO)C(=O)N[C@@H](Cc1ccc(NC(=O)[C@@H]2CC(=O)NC(=O)N2)cc1)C(=O)N[C@H](Cc1ccc(CNC(N)=O)cc1)C(=O)N[C@@H](CC(C)C)C(=O)N[C@@H](CCCCNC(C)C)C(=O)N1CCC[C@H]1C(=O)N[C@@H](C)CO | 5.5 | 0.631 |  | Inhibition (Rattus norvegicus [4]): >80%
CC(=O)Nc1ccc(C[C@@H](NC(=O)[C@H](Cc2ccc(NC(=O)C(NC(N)=O)NC(N)=O)cc2)NC(=O)[C@H](CO)NC(=O)[C@@H](Cc2cccnc2)NC(=O)[C@@H](Cc2ccc(Cl)cc2)NC(=O)[C@@H](Cc2ccc3ccccc3c2)NC(C)=O)C(=O)N[C@@H](CC(C)C)C(=O)N[C@@H](CCCCNC(C)C)C(=O)N2CCC[C@H]2C(=O)N[C@H](C)C(N)=O)cc1 | 8.9 |  | >80 | 

More lines, main results first:

IC50 [1] [nM] | Kb [3] [nM] | SMILES | Inhibition (Rattus norvegicus [2]) [%] | further results
7.2 |  | CC(=O)Nc1ccc(C[C@@H](NC(=O)[C@H](Cc2ccc(NC(N)=O)cc2)NC(=O)[C@H](CO)NC(=O)[C@@H](Cc2cccnc2)NC(=O)[C@@H](Cc2ccc(Cl)cc2)NC(=O)[C@@H](Cc2ccc3ccccc3c2)NC(C)=O)C(=O)N[C@@H](CC(C)C)C(=O)N[C@@H](CCCCNC(C)C)C(=O)N2CCC[C@H]2C(=O)N[C@H](C)C(N)=O)cc1 (Ac-[d2Nal][dPhe(4-Cl)][d3Pal]S[Phe(4-NHCONH2)][dPhe(4-NH2)](Ac)L[Lys(iPr)]P[dA]-NH2) | >80 | 
4.3 | 1.26 | CC(=O)Nc1ccc(C[C@@H](NC(=O)[C@H](Cc2ccc(NC(=O)[C@@H]3CC(=O)NC(=O)N3)cc2)NC(=O)[C@H](CO)NC(=O)[C@@H](Cc2cccnc2)NC(=O)[C@@H](Cc2ccc(Cl)cc2)NC(=O)[C@@H](Cc2ccc3ccccc3c2)NC(C)=O)C(=O)N[C@@H](CC(C)C)C(=O)N[C@@H](CCCCNC(C)C)C(=O)N2CCC[C@H]2C(=O)N[C@H](C)C(N)=O)cc1 |  | Inhibition (Rattus norvegicus [4]): >80%; HR (Rattus norvegicus [5]): 54%
9.1 | 0.631 | CC(=O)Nc1ccc(C[C@@H](NC(=O)[C@H](Cc2ccc(NC(=O)[C@@H]3CNC(=O)N3)cc2)NC(=O)[C@H](CO)NC(=O)[C@@H](Cc2cccnc2)NC(=O)[C@@H](Cc2ccc(Cl)cc2)NC(=O)[C@@H](Cc2ccc3ccccc3c2)NC(C)=O)C(=O)N[C@@H](CC(C)C)C(=O)N[C@@H](CCCCNC(C)C)C(=O)N2CCC[C@H]2C(=O)N[C@H](C)C(N)=O)cc1 |  | Inhibition (Rattus norvegicus [7]): >80%
10.8 |  | CC(=O)Nc1ccc(C[C@@H](NC(=O)[C@H](Cc2ccc(NC(=O)[C@H]3CNC(=O)N3)cc2)NC(=O)[C@H](CO)NC(=O)[C@@H](Cc2cccnc2)NC(=O)[C@@H](Cc2ccc(Cl)cc2)NC(=O)[C@@H](Cc2ccc3ccccc3c2)NC(C)=O)C(=O)N[C@@H](CC(C)C)C(=O)N[C@@H](CCCCNC(C)C)C(=O)N2CCC[C@H]2C(=O)N[C@H](C)C(N)=O)cc1 | >80 | 
8.6 | 1 | CC(=O)Nc1ccc(C[C@@H](NC(=O)[C@H](Cc2ccc(NC(=O)[C@H]3CC(=O)NC(=O)N3)cc2)NC(=O)[C@H](CO)NC(=O)[C@@H](Cc2cccnc2)NC(=O)[C@@H](Cc2ccc(Cl)cc2)NC(=O)[C@@H](Cc2ccc3ccccc3c2)NC(C)=O)C(=O)N[C@@H](CC(C)C)C(=O)N[C@@H](CCCCNC(C)C)C(=O)N2CCC[C@H]2C(=O)N[C@H](C)C(N)=O)cc1 |  | Inhibition (Rattus norvegicus [7]): >80%
6.1 | 0.501 | CC(=O)Nc1ccc(C[C@H](NC(=O)[C@H](CO)NC(=O)[C@@H](Cc2cccnc2)NC(=O)[C@@H](Cc2ccc(Cl)cc2)NC(=O)[C@@H](Cc2ccc3ccccc3c2)NC(C)=O)C(=O)N[C@H](Cc2ccc(NC(N)=O)cc2)C(=O)N[C@@H](CC(C)C)C(=O)N[C@@H](CCCCNC(C)C)C(=O)N2CCC[C@H]2C(=O)N[C@H](C)C(N)=O)cc1 (Ac-[d2Nal][dPhe(4-Cl)][d3Pal]S[Phe(4-NH2)](Ac)[dPhe(4-NHCONH2)]L[Lys(iPr)]P[dA]-NH2) |  | Inhibition (Rattus norvegicus [7]): >80%
